Experimental data published in ChEMBL document CHEMBL2346664, “Synthesis, characterization and in vitro anticancer evaluation of novel 1,2,4-triazolin-3-one derivatives” (2013).

Legend:
Assay type in all cases: functional
LOX IMVI = assay: Growth inhibition of human LOXIMVI cells assessed as cell growth at 10 '-6 M after 48 hrs by sulforhodamine B assay; conditions: read-out: Activity
DU-145 [1] = assay: Growth inhibition of human DU145 cells after 48 hrs by sulforhodamine B assay; conditions: DU-145, 48 h
Procedure, shortened: (§1)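 NCI 60-cell-line five-dose screen. Cells were plated at 5,000–40,000/well by doubling time and grown 24 h at 37 °C, 5% CO2. Time-zero plates were TCA-fixed. Drug from DMSO stock was tested at 0.01, 0.1, 1, 10 and 100 µM final for 48 h continuous exposure. Read-out was SRB at 515 nm. GI50 is the concentration giving 50% reduction in net protein increase versus untreated control.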

K562 = assay: Growth inhibition of human K562 cells assessed as cell growth at 10 '-4 M after 48 hrs by sulforhodamine B assay; conditions: K562, 48 h, read-out: Activity
A549 = assay: Growth inhibition of human A549 cells after 48 hrs by sulforhodamine B assay; conditions: A549, 48 h
Procedure, shortened: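 NCI 60-cell-line five-dose screen at 0.01, 0.1, 1, 10 and 100 µM final. Cells were plated at 5,000–40,000/well and grown 24 h at 37 °C, 5% CO2, then exposed to drug continuously for 48 h. Adherent cells were fixed with cold TCA (10% final) and stained with SRB; absorbance read at 515 nm. GI50 is the concentration where [(Ti-Tz)/(C-Tz)]×100 = 50, with Tz plates fixed at drug addition.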

OVCAR-4 = assay: Growth inhibition of human OVCAR4 cells assessed as cell growth at 10 '-7 M after 48 hrs by sulforhodamine B assay; conditions: OVCAR-4, 48 h, read-out: Activity
MDA-MB-435 = assay: Growth inhibition of human MDA-MB-435 cells after 48 hrs by sulforhodamine B assay; conditions: MDA-MB-435, 48 h; procedure, shortened: as §1
SK-MEL-2 = assay: Growth inhibition of human SK-MEL-2 cells assessed as cell growth at 10 '-4 M after 48 hrs by sulforhodamine B assay; conditions: SK-MEL-2, 48 h, read-out: Activity
SW-620 = assay: Growth inhibition of human SW620 cells assessed as cell growth at 10 '-7 M after 48 hrs by sulforhodamine B assay; conditions: SW-620, 48 h, read-out: Activity
Malme-3M = assay: Growth inhibition of human MALME-3M cells assessed as growth inhibition at 10 uM after 48 hrs by sulforhodamine B assay; conditions: read-out: GI
[2] = Growth inhibition of human HCC2998 cells assessed as cell growth at 10 '-8 M after 48 hrs by sulforhodamine B assay; conditions: HCC 2998, 48 h, read-out: Activity
[3] = Growth inhibition of human NCI-ADR-RES cells assessed as cell growth at 10 '-8 M after 48 hrs by sulforhodamine B assay; conditions: read-out: Activity
NCI-H460 = assay: Growth inhibition of human NCI-H460 cells assessed as cell growth at 10 '-4 M after 48 hrs by sulforhodamine B assay; conditions: NCI-H460, 48 h, read-out: Activity
[4] = Growth inhibition of human NCI-ADR-RES cells after 48 hrs by sulforhodamine B assay; procedure, shortened: as §1
DU-145 [5] = assay: Growth inhibition of human DU145 cells assessed as cell growth at 10 '-6 M after 48 hrs by sulforhodamine B assay; conditions: DU-145, 48 h, read-out: Activity
MDA-MB-468 = assay: Growth inhibition of human MDA-MB-468 cells assessed as cell growth at 10 '-5 M after 48 hrs by sulforhodamine B assay; conditions: MDA-MB-468, 48 h, read-out: Activity
786-0 = assay: Growth inhibition of human 786-0 cells assessed as cell growth at 10 '-6 M after 48 hrs by sulforhodamine B assay; conditions: 786-0, 48 h, read-out: Activity
Procedure, shortened: (§2)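 Percent growth at each of the five concentrations of the 48 h continuous-exposure NCI SRB screen. Drug stocks were in DMSO at 400× the top final concentration and diluted in medium with gentamicin. Growth was calculated as [(Ti-Tz)/(C-Tz)]×100 when Ti ≥ Tz, or [(Ti-Tz)/Tz]×100 when Ti < Tz. Tz plates were fixed at drug addition; untreated wells served as control. Absorbance was read at 515 nm.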

[6] = Growth inhibition of human HCC2998 cells assessed as growth inhibition at 10 uM after 48 hrs by sulforhodamine B assay; conditions: HCC 2998, 48 h, read-out: GI
DU-145 [7] = assay: Growth inhibition of human DU145 cells assessed as cell growth at 10 '-5 M after 48 hrs by sulforhodamine B assay; conditions: DU-145, 48 h, read-out: Activity
OVCAR-3 = assay: Growth inhibition of human OVCAR3 cells assessed as cell growth at 10 '-4 M after 48 hrs by sulforhodamine B assay; conditions: OVCAR-3, 48 h, read-out: Activity
SK-OV-3 = assay: Growth inhibition of human SKOV3 cells after 48 hrs by sulforhodamine B assay; conditions: SK-OV-3, 48 h
SF-295 = assay: Growth inhibition of human SF295 cells assessed as cell growth at 10 '-8 M after 48 hrs by sulforhodamine B assay; conditions: SF-295, 48 h, read-out: Activity
SR = assay: Growth inhibition of human SR cells assessed as cell growth at 10 '-7 M after 48 hrs by sulforhodamine B assay; conditions: read-out: Activity
DU-145 [8] = assay: Growth inhibition of human DU145 cells assessed as cell growth at 10 '-7 M after 48 hrs by sulforhodamine B assay; conditions: DU-145, 48 h, read-out: Activity
PC-3 = assay: Growth inhibition of human PC3 cells assessed as cell growth at 10 '-8 M after 48 hrs by sulforhodamine B assay; conditions: PC-3, 48 h, read-out: Activity
UO-31 = assay: Growth inhibition of human UO31 cells after 48 hrs by sulforhodamine B assay; conditions: UO-31, 48 h
SF-539 = assay: Growth inhibition of human SF539 cells assessed as cell growth at 10 '-4 M after 48 hrs by sulforhodamine B assay; conditions: SF-539, 48 h, read-out: Activity
IGROV-1 = assay: Growth inhibition of human IGROV1 cells after 48 hrs by sulforhodamine B assay; conditions: IGROV-1, 48 h; procedure, shortened: as §1
M14 = assay: Growth inhibition of human M14 cells assessed as cell growth at 10 '-6 M after 48 hrs by sulforhodamine B assay; conditions: M14, 48 h, read-out: Activity
CAKI-1 = assay: Growth inhibition of human CAKI-1 cells assessed as cell growth at 10 '-8 M after 48 hrs by sulforhodamine B assay; conditions: CAKI-1, 48 h, read-out: Activity; procedure, shortened: as §2
[9] = read-out: LD50 (the source's name)

## Cc1cc(=O)oc2cc(OCCn3c(C)nn(-c4ccc(Cl)cc4)c3=O)ccc12
LOX IMVI
  growth at 1 µM: 74%
DU-145 [1]
  GI50: 3900 nM
  TGI: > 1000 nM
DU-145 [1]; [9]
  CC50: > 1000 nM
K562
  growth at 100 µM: 12%
A549
  GI50: 6070 nM
  TGI: > 1000 nM
A549; [9]
  CC50: > 1000 nM
OVCAR-4
  growth at 0.1 µM: 90%
MDA-MB-435
  GI50: 2690 nM
  TGI: 8370 nM
MDA-MB-435; [9]
  CC50: > 1000 nM
SK-MEL-2
  growth at 100 µM: 14%
SW-620
  growth at 0.1 µM: 98%
Malme-3M
  inhibition of growth at 10 µM: 67.1%
[2]
  growth at 0.01 µM: 95%
[3]
  growth at 0.01 µM: 102%
NCI-H460
  growth at 100 µM: 8%
[4]
  GI50: 1640 nM
  TGI: > 1000 nM
[4]; [9]
  CC50: > 1000 nM
DU-145 [5]
  growth at 1 µM: 96%
MDA-MB-468
  growth at 10 µM: 15%
786-0
  growth at 1 µM: 97%
[6]
  inhibition of growth at 10 µM: 53.3%
DU-145 [7]
  growth at 10 µM: 18%
OVCAR-3
  growth at 100 µM: -29%
SK-OV-3
  GI50: 3360 nM
  TGI: 4880 nM
SK-OV-3; [9]
  CC50: > 1000 nM
SF-295
  growth at 0.01 µM: 94%
SR
  growth at 0.1 µM: 99%
DU-145 [8]
  growth at 0.1 µM: 108%
PC-3
  growth at 0.01 µM: 97%
UO-31
  GI50: 1270 nM
  TGI: > 1000 nM
UO-31; [9]
  CC50: > 1000 nM
SF-539
  growth at 100 µM: -12%
IGROV-1
  GI50: 3500 nM
  TGI: > 1000 nM
M14
  growth at 1 µM: 67%
CAKI-1
  growth at 0.01 µM: 97%
